ChEMBL document CHEMBL3045116, “Synthesis and biological evaluation of 2-(5-substituted-1-((diethylamino)methyl)-2-oxoindolin-3-ylidene)-N-substituted-hydrazinecarbothioamides” (Med Chem Res, 2013)

Key:
CCRF-CEM = experiment: Cytotoxicity against Homo sapiens (human) CEM cells assessed as growth inhibition after 72 hr by coulter counter analysis; assay type: functional, cell-based
Method in brief: (§1)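 Cells in growth medium were allowed to proliferate with variable compound amounts at 37 °C in a humidified CO2 atmosphere. Incubation ran 48 h for L1210, 72 h for CEM and 96 h for HeLa. Cells were then counted with a Coulter counter.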

Coxsackievirus B4 [1] = experiment: Antiviral activity against Human coxsackievirus B4 infected human HeLa cells assessed as reduction of virus-induced cytopathic effect after 3 days by colorimetric formazan-based MTS assay; assay type: functional, organism-based; settings: Enterovirus B, 72 h
Method in brief: (§2)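 Confluent cell monolayers were infected with 100 CCID50 of virus, and serial dilutions of compound were added at the time of infection.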

Human alphaherpesvirus 1 [2] = experiment: Antiviral activity against acyclovir-resistant thymidine kinase negative Human herpesvirus 1 strain KOS infected human HEL cells assessed as reduction of virus-induced cytopathic effect after 3 days by colorimetric formazan-based MTS assay; assay type: functional, organism-based; settings: Human alphaherpesvirus 1, KOS, 72 h; method in brief: as §2
Klebsiella pneumoniae = experiment: Antibacterial activity against Klebsiella pneumoniae assessed as growth inhibition at 50 ug/ml by cup-plate method (reference value: 8 to 10 mm); assay type: functional; settings: read-out: DIZ
[3] = (§3) Cytotoxicity against MDCK cells assessed as change in cellular morphology; assay type: cell-based, Canis lupus familiaris; settings: dog, MDCK cells
Method in brief: (§4)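 Uninfected cells were exposed to compound in parallel with the antiviral cultures. The read-out is the minimum cytotoxic concentration that causes a microscopically detectable alteration of normal cell morphology.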

MDCK = experiment: as §3; assay type: cell-based, Canis lupus familiaris; settings: dog, mdck; method in brief: as §4
Escherichia coli = experiment: Antibacterial activity against Escherichia coli assessed as growth inhibition at 50 ug/ml by cup-plate method (reference value: 8 to 10 mm); assay type: functional; settings: read-out: DIZ
Human alphaherpesvirus 1 [4] = experiment: Antiviral activity against Human herpesvirus 1 strain KOS infected human HEL cells assessed as reduction of virus-induced cytopathic effect after 3 days by colorimetric formazan-based MTS assay; assay type: functional, organism-based; settings: Human alphaherpesvirus 1, KOS, 72 h; method in brief: as §2
[5] = (§5) Cytotoxicity against Homo sapiens (human) HeLa cells assessed as change in cellular morphology; assay type: cell-based; settings: HeLa cells; method in brief: as §4
HeLa = experiment: as §5; assay type: cell-based; settings: hela; method in brief: as §4
Human respirovirus 3 = experiment: Antiviral activity against Human parainfluenza virus 3 infected African green monkey Vero cells assessed as reduction of virus-induced cytopathic effect after 3 days by colorimetric formazan-based MTS assay; assay type: functional, organism-based; settings: Human respirovirus 3, Vero, 72 h
Method in brief: (§6)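 Cells grown to confluency in 96-well plates ([…], Vero for lines 9–10) were infected with 100 CCID50 of virus, and serial compound dilutions were added at infection. Plates were incubated at 37 °C for 3 days, until complete CPE appeared in untreated virus controls.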

Punta Toro virus = experiment: Antiviral activity against Punta Toro virus infected in African green monkey Vero cells assessed as reduction of virus-induced cytopathic effect after 3 days by colorimetric formazan-based MTS assay; assay type: functional, organism-based; settings: 72 h; method in brief: as §2
Proteus vulgaris = experiment: Antibacterial activity against Proteus vulgaris assessed as growth inhibition at 50 ug/ml by cup-plate method (reference value: 8 to 10 mm); assay type: functional; settings: read-out: DIZ
Vaccinia virus = experiment: Antiviral activity against Vaccinia virus infected human HEL cells assessed as reduction of virus-induced cytopathic effect after 3 days by colorimetric formazan-based MTS assay; assay type: functional, organism-based; settings: Orthopoxvirus vaccinia, 72 h; method in brief: as §2
Aspergillus niger = experiment: Antifungal activity against Aspergillus niger assessed as growth inhibition at 50 ug/ml by cup-plate method (reference value: 8 to 10 mm); assay type: functional; settings: read-out: DIZ
Human alphaherpesvirus 2 = experiment: Antiviral activity against Human herpesvirus 2 strain G infected human HEL cells assessed as reduction of virus-induced cytopathic effect after 3 days by colorimetric formazan-based MTS assay; assay type: functional, organism-based; settings: Human alphaherpesvirus 2, strain G, 72 h; method in brief: as §2
[6] = Inhibition of beta lactamase assessed as increase in time taken for iodine decolorization relative to control; design: concentration or dose not given beside the values; settings: concentration not given here
[7] = Inhibition of beta lactamase assessed as time for decolorization of iodine (reference value: 79.5 secs)
[8] = system: Respiratory syncytial virus; experiment: Antiviral activity against Respiratory syncytial virus infected human HeLa cells assessed as reduction of virus-induced cytopathic effect after 3 days by colorimetric formazan-based MTS assay; assay type: functional, organism-based; settings: 72 h; method in brief: as §2
[9] = system: Feline infectious peritonitis virus; experiment: Antiviral activity against Feline Infectious peritonitis virus infected cat CRFK cells assessed as reduction of virus-induced cytopathic effect after 3 days by colorimetric formazan-based MTS assay; assay type: functional, organism-based; settings: Alphacoronavirus 1, CRFK, 72 h; method in brief: as §2
[10] = system: Mammalian orthoreovirus 1; experiment: Antiviral activity against Mammalian orthoreovirus 1 infected African green monkey Vero cells assessed as reduction of virus-induced cytopathic effect after 3 days by colorimetric formazan-based MTS assay; assay type: functional, organism-based; settings: Mammalian orthoreovirus 1, Vero, 72 h; method in brief: as §6
Influenza A virus = experiment: Antiviral activity against Unidentified Influenza A virus (H1N1) infected MDCK cells assessed as reduction of virus-induced cytopathic effect after 3 days by colorimetric formazan-based MTS assay; assay type: functional, organism-based; settings: 72 h; method in brief: as §2
Felid alphaherpesvirus 1 = experiment: Antiviral activity against Felid herpesvirus 1 infected cat CRFK cells assessed as reduction of virus-induced cytopathic effect after 3 days by colorimetric formazan-based MTS assay; assay type: functional, organism-based; settings: Felid alphaherpesvirus 1, CRFK, 72 h; method in brief: as §6
[11] = Cytotoxicity against Chlorocebus aethiops (African green monkey) Vero cells assessed as change in cellular morphology; assay type: cell-based; settings: chlorocebus sabaeus
Influenza A virus H3N2 = experiment: Antiviral activity against Influenza A virus H3N2 infected MDCK cells assessed as reduction of virus-induced cytopathic effect after 3 days by colorimetric formazan-based MTS assay; assay type: functional, organism-based; settings: 72 h; method in brief: as §2
L1210 = experiment: Cytotoxicity against Mus musculus (mouse) L1210 cells assessed as growth inhibition after 48 hr by coulter counter analysis; assay type: functional, cell-based; settings: L1210, 48 h; method in brief: as §1
[12] = system: Vesicular stomatitis virus; experiment: Antiviral activity against Vesicular stomatitis virus infected human HEL cells assessed as reduction of virus-induced cytopathic effect after 3 days by colorimetric formazan-based MTS assay; assay type: functional, organism-based; settings: 72 h; method in brief: as §2
Staphylococcus aureus = experiment: Antibacterial activity against Staphylococcus aureus assessed as growth inhibition at 50 ug/ml by cup-plate method (reference value: 8 to 10 mm); assay type: functional; settings: read-out: DIZ
[13] = Cytotoxicity against Felis catus (cat) CRFK cells assessed as change in cellular morphology; assay type: cell-based; settings: crfk; method in brief: as §4
Candida albicans = experiment: Antifungal activity against Candida albicans assessed as growth inhibition at 50 ug/ml by cup-plate method (reference value: 8 to 10 mm); assay type: functional; settings: read-out: DIZ
Coxsackievirus B4 [14] = experiment: Antiviral activity against Human coxsackievirus B4 infected African green monkey Vero cells assessed as reduction of virus-induced cytopathic effect after 3 days by colorimetric formazan-based MTS assay; assay type: functional, organism-based; settings: Enterovirus B, 72 h; method in brief: as §2
Bacillus subtilis = experiment: Antibacterial activity against Bacillus subtilis assessed as growth inhibition at 50 ug/ml by cup-plate method (reference value: 8 to 10 mm); assay type: functional; settings: read-out: DIZ
[15] = Cytotoxicity against Homo sapiens (human) HEL cells assessed as change in cellular morphology; assay type: cell-based
[16] = system: Vesicular stomatitis virus; experiment: Antiviral activity against Vesicular stomatitis virus infected human HeLa cells assessed as reduction of virus-induced cytopathic effect after 3 days by colorimetric formazan-based MTS assay; assay type: functional, organism-based; settings: 72 h; method in brief: as §2
Influenza B virus = experiment: Antiviral activity against Influenza B virus infected in MDCK cells assessed as reduction of virus-induced cytopathic effect after 3 days by colorimetric formazan-based MTS assay; assay type: functional, organism-based; settings: 72 h; method in brief: as §2
Salmonella typhi = experiment: Antibacterial activity against Salmonella enterica subsp. enterica serovar Typhi assessed as growth inhibition at 50 ug/ml by cup-plate method (reference value: 8 to 10 mm); assay type: functional; settings: read-out: DIZ
Respirovirus muris = experiment: Antiviral activity against Sendai virus infected African green monkey Vero cells assessed as reduction of virus-induced cytopathic effect after 3 days by colorimetric formazan-based MTS assay; assay type: functional, organism-based; settings: 72 h

| SMILES | IC50 (CCRF-CEM) | EC50 (Coxsackievirus B4 [1]) | EC50 (Human alphaherpesvirus 1 [2]) | zone of inhibition at 50 µg/mL (Klebsiella pneumoniae) | MCC [3] | CC50 (MDCK) | zone of inhibition at 50 µg/mL (Escherichia coli) | EC50 (Human alphaherpesvirus 1 [4]) | MCC [5] | CC50 (HeLa) | EC50 (Human respirovirus 3) | EC50 (Punta Toro virus) | zone of inhibition at 50 µg/mL (Proteus vulgaris) | EC50 (Vaccinia virus) | zone of inhibition at 50 µg/mL (Aspergillus niger) | EC50 (Human alphaherpesvirus 2) | inhibition [6] | TIME [7] | EC50 [8] | EC50 [9] | other results |
| --- | --- | --- | --- | --- | --- | --- | --- | --- | --- | --- | --- | --- | --- | --- | --- | --- | --- | --- | --- | --- | --- |
| CCN(CC)CN1C(=O)/C(=N/NC(=S)Nc2ccccc2)c2cc(Cl)ccc21 | 40 µM | > 20 µM | > 20 µM | 11 mm | ≥ 0.8 µM | 3 µM | 11 mm | > 20 µM | ≥ 20 µM | 13.5 µM | > 20 µM | > 20 µM | 21 mm | > 20 µM | 11 mm | > 20 µM | 49.2% | 0.0434 h | > 20 µM | > 4 µM | EC50 [10]: > 20 µM; EC50 (Influenza A virus): > 0.8 µM; EC50 (Felid alphaherpesvirus 1): > 4 µM; MCC [11]: 100 µM; EC50 (Influenza A virus H3N2): > 0.8 µM; IC50 (L1210): 49 µM; EC50 [12]: > 20 µM; zone of inhibition at 50 µg/mL (Staphylococcus aureus): 11 mm; CC50 [13]: 6.9 µM; zone of inhibition at 50 µg/mL (Candida albicans): 21 mm; EC50 (Coxsackievirus B4 [14]): > 20 µM; zone of inhibition at 50 µg/mL (Bacillus subtilis): 11 mm; MCC [15]: 100 µM; EC50 [16]: > 20 µM; EC50 (Influenza B virus): > 0.8 µM; zone of inhibition at 50 µg/mL (Salmonella typhi): 11 mm; EC50 (Respirovirus muris): > 20 µM |
| CCN(CC)CN1C(=O)/C(=N/NC(N)=S)c2cc(Cl)ccc21 | 71 µM | > 100 µM | > 100 µM | 11 mm | 100 µM | 78.3 µM | 11 mm | > 100 µM | > 100 µM | > 100 µM | > 100 µM | > 100 µM | 11 mm | 20 µM | 11 mm | > 100 µM | 34.6% | 0.0338 h | > 100 µM | > 100 µM | EC50 [10]: > 100 µM; EC50 (Influenza A virus): > 20 µM; EC50 (Felid alphaherpesvirus 1): > 100 µM; MCC [11]: > 100 µM; EC50 (Influenza A virus H3N2): > 20 µM; IC50 (L1210): 148 µM; EC50 [12]: > 100 µM; zone of inhibition at 50 µg/mL (Staphylococcus aureus): 21 mm; CC50 [13]: > 100 µM; zone of inhibition at 50 µg/mL (Candida albicans): 11 mm; EC50 (Coxsackievirus B4 [14]): > 100 µM; zone of inhibition at 50 µg/mL (Bacillus subtilis): 11 mm; MCC [15]: > 100 µM; EC50 [16]: > 100 µM; EC50 (Influenza B virus): > 20 µM; zone of inhibition at 50 µg/mL (Salmonella typhi): 11 mm; EC50 (Respirovirus muris): > 100 µM |
